How the values were obtained:
[1] = Binding affinity to rat MT1 receptor expressed in CHO-Galpha16 cells assessed as Ca2+ mobilization after 20 mins by FLIPR assay; type: cell-based
Summary of the method: (§1)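 CHO-Galpha16 cells expressing rat MT1 or MT2, plated 24 h ahead, loaded with Fluo4-AM (1.5 final) plus pluronic acid in HBSS/20 mM HEPES/0.1% BSA pH 7.4 with 2.5 mM probenecid, 1 h at 37 °C, then washed. Ca2+ read by FLIPR. Agonist mode: 15 s baseline, compound added, 3 min read. Antagonist mode: compound preincubated 20 min at room temperature, then melatonin at EC80, 3 min read.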

[2] = Binding affinity to rat MT2 receptor expressed in CHO-Galpha16 cells assessed as Ca2+ mobilization after 20 mins by FLIPR assay; type: cell-based; summary of the method: as §1
CHO-Galpha16 [3] = assay: Intrinsic activity at rat MT1 receptor expressed in CHO-Galpha16 cells assessed as Ca2+ mobilization after 20 mins by FLIPR assay relative to ramelteon; type: cell-based; summary of the method: as §1
Rattus norvegicus = organism: Rattus norvegicus; assay: Intrinsic activity at rat MT2 receptor expressed in CHO-Galpha16 cells assessed as Ca2+ mobilization after 20 mins by FLIPR assay relative to agomelatine; type: cell-based; summary of the method: as §1
[4] = Displacement of [3H]melatonin from rat MT1 receptor expressed in CHO-Galpha16 cells; type: cell-based
Summary of the method: (§2)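 Rat MT1 or MT2 membranes from CHO-Galpha16 cells incubated with [3H]-melatonin (0.5 nM final, 80 Ci/mmol) in 50 mM Tris/HCl pH 7.4, 5 mM MgCl2. Nonspecific binding defined with excess melatonin. Stopped by rapid GF/B filtration with five ice-cold washes. Ki from IC50 via Cheng–Prusoff.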

[5] = Displacement of [3H]melatonin from rat MT2 receptor expressed in CHO-Galpha16 cells; type: cell-based; summary of the method: as §2
Liver microsomes [6] = assay: Intrinsic clearance in human liver microsome at 1 uM by LC/MS analysis; type: ADME
Summary of the method: (§3)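 Compound at 1 µM incubated with liver microsomes (0.5 mg/mL protein) and an NADPH-regenerating system, sampled at 0, 5, 15, 30 and 60 min. Quenched, centrifuged supernatants analysed by LC/MS for remaining parent to estimate T1/2.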

Liver microsomes [7] = assay: Intrinsic clearance in rat liver microsome at 1 uM by LC/MS analysis; type: ADME; summary of the method: as §3
[8] = Drug level in rat brain at 10 mg/kg, ip after 1 hr; type: ADME, organism-based; parameters: dose 10 mg/kg, route intraperitoneal; settings: read-out: Drug uptake
Summary of the method: (§4)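 Rats dosed 10 mg/kg IP, with brain and plasma concentrations taken at 1 h. Vehicle varied: 20% HP-bCD, 15% Solutol, or 10% DMSO with 2.5% PEG400 in 15% Solutol. B/P is the brain-to-plasma concentration ratio.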

[9] = Drug level in rat plasma at 10 mg/kg, ip after 1 hr; type: ADME, organism-based; parameters: dose 10 mg/kg, route intraperitoneal; settings: read-out: Drug uptake; summary of the method: as §4
[10] = Ratio of drug level in rat brain to plasma at 10 mg/kg, ip after 1 hr; type: ADME, organism-based; parameters: dose 10 mg/kg, route intraperitoneal; summary of the method: as §4
CHO-Galpha16 [11] = assay: Inhibition of rat MT1 receptor expressed in CHO-Galpha16 cells relative to control; type: cell-based; parameters: concentration or dose not given beside the values; settings: dose or concentration not given here; summary of the method: as §1

SMILES	EC50 [1] [nM]	EC50 [2] [nM]	Intrinsic activity (CHO-Galpha16 [3]) [%]	Intrinsic activity (Rattus norvegicus) [%]	Ki [4] [nM]	Ki [5] [nM]	clearance (Liver microsomes [6]) [µL/min/mg]	clearance (Liver microsomes [7]) [µL/min/mg]	concentration at 1 h [8] [nM]	concentration at 1 h [9] [nM]	Kp at 1 h [10]	IC50 [4] [nM]	inhibition (CHO-Galpha16 [11]) [%]
CC(C)Oc1cccc(C2CCN(C(=O)C3CC3)CC2)c1	> 10000	> 10000	9	10	–	–	–	–	–	–	–	–	–
COc1ccc(C2CCN(C(=O)C3CC3)CC2)cc1	> 10000	5000	58	94	1100	870	–	–	–	–	–	–	–
COc1ccc2cccc(CCNC(C)=O)c2c1 [AGOMELATINE]	2.1	1.4	94	100	1.2	0.14	361	144	1030	700	1.5	–	–
O=C(C1CC1)N1CCC(c2cccc(O)c2)CC1	> 10000	3600	96	23	–	–	–	–	–	–	–	–	–
O=C(N[C@H]1CCCN(c2cccc(OC(F)F)c2)C1)C1CC1	390	4.2	21	57	410	44	48	485	–	–	–	870	96
COc1ccccc1C1CCN(C(=O)C2CC2)CC1	> 10000	> 10000	2	3	–	–	–	–	–	–	–	–	–
COc1cccc(N2CCCC2CNC(=O)C2CC2)c1 (racemic)	18	2.5	89	98	21	3.3	–	–	–	–	–	–	–
COc1cccc(C2CCN(C(=O)C(C)C)CC2)c1	98	19	87	76	160	31	–	–	–	–	–	–	–
COc1ccc2[nH]cc(CCNC(C)=O)c2c1 [MELATONIN]	0.56	1.1	97	97	0.99	0.58	–	–	–	–	–	–	–
COc1cccc(C2CCN(C(=O)CC(C)C)CC2)c1	1700	1800	39	35	–	–	–	–	–	–	–	–	–
COc1ccc(C2CCN(C(C)=O)CC2)cc1	1700	3400	34	140	4700	360	–	–	–	–	–	–	–
COc1cccc(N2CC(NC(=O)C3CC3)Cc3ccccc32)c1 (racemic)	170	50	84	35	75	6.7	–	–	–	–	–	–	–
COc1cccc(-c2cccc(NC(=O)C3CC3)n2)c1	> 10000	1200	15	57	1500	83	–	–	–	–	–	3800	41
Cc1cccc(C2CCN(C(=O)C3CC3)CC2)c1	> 10000	> 10000	0.4	15	–	–	–	–	–	–	–	–	–
COc1cccc(C2CCN(C(C)=O)CC2)c1	> 10000	> 10000	6	19	–	–	–	–	–	–	–	–	–
CCC(=O)NCC[C@@H]1CCc2ccc3c(c21)CCO3 [RAMELTEON]	3.1	0.89	100	95	2	0.03	47	60	390	580	0.7	–	–
COc1cc(N2CCC[C@H](NC(=O)C3CC3)C2)ccc1Cl	0.74	2.3	73	65	1.2	2.1	45	199	–	–	–	–	–
COc1cccc(C2CCN(C(=O)C3CCC3)CC2)c1	380	200	52	62	140	67	–	–	–	–	–	–	–
CCC(=O)N1CCC(c2cccc(OC)c2)CC1	1300	42	31	66	810	150	–	–	–	–	–	–	–
COc1cccc(C2CCN(C(=O)[C@H]3C[C@@H]3C)CC2)c1	610	140	19	65	150	35	–	–	–	–	–	–	–
COc1cccc(C2CCN(C(=O)C3CCCCC3)CC2)c1	7500	2800	42	36	–	–	–	–	–	–	–	–	–
COc1cccc(C2CCN(C(=O)c3ccccc3)CC2)c1	> 10000	4400	12	60	650	110	–	–	–	–	–	–	–
COc1cccc(C2CCN(C(=O)C3CC3(C)C)CC2)c1 (centres undefined)	640	147	33	30	–	–	–	–	–	–	–	–	–
COc1cccc(N2CCC[C@H](NC(=O)C3CC3)C2)c1	3.9	6.2	77	74	9.9	2.7	28	616	180	730	0.2	–	–
CCOc1cccc(C2CCN(C(=O)C3CC3)CC2)c1	–	–	–	–	5700	4100	–	–	–	–	–	–	–
COc1cccc(C2CCN(C(=O)C3CCCC3)CC2)c1	210	110	67	74	–	–	–	–	–	–	–	–	–
CCC(CC)C(=O)N1CCC(c2cccc(OC)c2)CC1	2300	790	32	35	–	–	–	–	–	–	–	–	–
O=C(N[C@H]1CCCN(c2cccc(OC(F)(F)F)c2)C1)C1CC1	> 10000	12	1	53	190	66	–	–	–	–	–	2100	95

Reference: ChEMBL document CHEMBL1667823, “Design and synthesis of 4-arylpiperidinyl amide and N-arylpiperdin-3-yl-cyclopropane carboxamide derivatives as novel melatonin receptor ligands” (Bioorg Med Chem Lett, 2011)
